Broadly, the AUC(0-inf) is total exposure, with the tail of the curve extrapolated. A high value points to more exposure. A word on the AUC(0-t): it is the area under the concentration-time curve up to a stated or last time point. High values mean more exposure, low ones less exposure. For orientation: AUC means concentration integrated over time. Higher therefore signals high exposure. For orientation: Vd/F means the volume of distribution divided by bioavailability. As usually defined, the half-life is the time in which the quantity being followed falls by half. In general, IC50 refers to the concentration needed to halve the response being measured. The term EC50 denotes the concentration giving half of the maximal effect. A high value points to weaker potency.

Series [1] is classed as in vivo, human (Chinese patients with type 2 diabetes). The following applies: for AUC(0-inf) / AUC(0-t) / AUC / Tmax / Vd/F / half-life / k el / Cmax: human, plasma; for AUC(0-inf) / AUC(0-t) / AUC / Tmax / Vd/F / half-life / k el: oral; for AUC(0-inf): AUCinf; for AUC(0-inf) / AUC(0-t) / AUC / Vd/F / half-life / k el / %AUC_ex,ss / CLss/F / Cmin,ss / %AUC_ex / CL/F: mean (SD); for AUC(0-t): AUClast; for AUC: AUCtau; for Tmax: median (range); for Vd/F: Vz/F; for k el: λz; for Cmax: po. Put shortly: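 Fasting oral tablets of 50, 100 or 200 mg were given once daily on days 1 and 3–9 (eight doses). Plasma was spun at 1700 ± 50 g, 4 °C, 10 min, acidified with 50% acetic acid (1:100) and stored ≤ –60 °C. Analysis was by validated LC-MS/MS (1.00–2000 ng/mL; LLOQ 1.00 ng/mL). Individual parameters and accumulation ratio came from noncompartmental analysis using actual sampling times.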

Series [2] deals with DPP-4 activity in the plasma. The following applies: plasma of humans, rodents, dogs, and monkeys, range over species; cited from earlier work.
The conditions of series [3]: single dose of 100 mg, healthy subjects, cited from earlier work.
A further series is described as follows: Safety assessment. It counts as in vivo, human (Chinese patients with type 2 diabetes). Put shortly: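 Treatment-emergent adverse events were recorded as a secondary outcome in all patients dosed at least once. Dosing was oral tablets of 50, 100 or 200 mg, fasting, once daily on days 1 and 3–9. Patients were grouped by the dose actually received.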
A further series concerns DPP‐9. The following applies: cited from earlier work.
Another series concerns diet-induced obese mice. Conditions: DBPR108 in combination with metformin; cited from earlier work.
In series [4] the target is T1, DPP-4 (Homo sapiens, UniProt P27487). The experiment in a line: PK-PD relationship between DPP-4 inhibition and DBPR108 exposure. In kind it is in vivo, human (Chinese patients with type 2 diabetes). Put shortly: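 Each patient's plasma drug level (LC-MS/MS) was paired with plasma DPP-4 % inhibition, after one dose and after repeated once-daily oral dosing at 50–200 mg. Linear correlation with exposure was assessed, and inhibition versus concentration was fitted with an Emax model giving Emax and EC50. Only patients with evaluable PK and PD data were included.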
T1 sequence (P27487 39-766): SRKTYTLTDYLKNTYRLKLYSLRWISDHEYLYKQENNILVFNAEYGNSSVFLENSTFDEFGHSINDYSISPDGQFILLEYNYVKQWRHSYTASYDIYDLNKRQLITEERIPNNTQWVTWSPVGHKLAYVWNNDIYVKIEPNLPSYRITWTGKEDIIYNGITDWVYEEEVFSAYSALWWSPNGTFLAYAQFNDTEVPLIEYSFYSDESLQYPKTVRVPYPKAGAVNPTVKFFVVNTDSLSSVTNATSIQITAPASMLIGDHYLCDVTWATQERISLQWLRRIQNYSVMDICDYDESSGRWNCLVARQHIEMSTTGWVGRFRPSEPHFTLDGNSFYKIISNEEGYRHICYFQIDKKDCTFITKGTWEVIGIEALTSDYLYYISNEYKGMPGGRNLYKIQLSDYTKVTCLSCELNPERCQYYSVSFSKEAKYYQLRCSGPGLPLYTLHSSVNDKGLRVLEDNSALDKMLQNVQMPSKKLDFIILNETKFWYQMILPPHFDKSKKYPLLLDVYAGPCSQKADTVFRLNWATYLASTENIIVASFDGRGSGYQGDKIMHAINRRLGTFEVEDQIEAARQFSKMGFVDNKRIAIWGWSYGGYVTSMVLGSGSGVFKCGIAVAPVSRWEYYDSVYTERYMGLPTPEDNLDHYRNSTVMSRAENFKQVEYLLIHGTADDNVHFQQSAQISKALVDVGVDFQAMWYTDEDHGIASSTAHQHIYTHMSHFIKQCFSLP

The test system of series [5] is fibroblast activation protein. Conditions: cited from earlier work.
The target of series [6] is T1, DPP-4. Put plainly: Inhibition of plasma DPP-4 activity after single and multiple doses of DBPR108. In kind it is in vivo, human (Chinese patients with type 2 diabetes). Put shortly:
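Chinese adults with type 2 diabetes (HbA1c 7.0–9.5%, BMI 19–35 kg/m2), 10 per group. Oral tablets of 50, 100 or 200 mg were given fasting, once daily on days 1 and 3–9. Plasma was spun at 1300 ± 50 g, 2–8 °C, 10 min and stored ≤ –60 °C. DPP-4 activity was read on a microplate reader (LLOQ 21.23 μU/mL), with % inhibition taken from baseline.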

In the next series the test system is active GLP-1. The experiment in a line: Plasma active GLP-1 level after single and multiple doses of DBPR108. It counts as in vivo, human (Chinese patients with type 2 diabetes). Conditions: for Emax,GLP-1 (active GLP-1): mean (SD). The method in brief: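 Patients with type 2 diabetes, 10 per group, received oral tablets of 50, 100 or 200 mg fasting, once daily on days 1 and 3–9. Plasma was spun at 1300 ± 50 g, 2–8 °C, 10 min and stored ≤ –60 °C. Active GLP-1 was measured by MSD V-PLEX kit (LLOQ 0.182 pM). Emax and time to Emax were taken per group, and correlation with exposure was checked.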

The next series concerns DPP‐4. The following applies: cited from earlier work.
In a further series the test system is DPP‐2. Conditions: cited from earlier work.
The next series deals with DPP‐8. Conditions: cited from earlier work.
The conditions of series [7]: large clinical trials, rare; cited from earlier work.
Series [8] has as its system DPP-4. The following applies: 168 h post single dose of 25 mg, healthy Japanese subjects; cited from earlier work.
[9] abbreviates: 50 mg, multiple doses 50 mg once daily.
Setting [10] is: 100 mg, multiple doses 100 mg once daily.
The mark [11] stands for this setting: 200 mg, multiple doses 200 mg once daily.
Setting [12] is: multiple doses 50 mg once daily.
The mark [13] stands for this setting: multiple doses 100 mg once daily.
The mark [14] stands for this setting: multiple doses 200 mg once daily.
Setting [15] is: single dose and multiple doses, 50 mg to 200 mg, linear regression.
Where [16] appears, read: multiple doses, range over 50-200 mg groups.

Where “and” joins values, the source holds several entries; their conditions need not be identical. Equal values may be shown once. Read-outs that look alike come from different tables or passages of the source.

With `CC(C)(CC(=O)N1CCCC1)NCC(=O)N1C[C@@H](F)C[C@H]1C#N` [DBPR108, (2S,4S)-1-[2-(1,1-dimethyl-3-oxo-3-pyrrolidin-1-yl-propylamino)acetyl]-4-fluoro-pyrrolidine-2-carbonitrile], the “Dose proportionality of exposure (power model)” value in [1] (50 mg to 200 mg, single dose and multiple doses) is recorded as “increased dose proportionally”. In addition, in [1] (dosing on days 1 and 3-9), the “Steady state achieved on” value came out at 7 days. In addition, the AUC(0-inf) worked out at 0.792 µg·h/mL in series [1] (50 mg, single dose 50 mg); 1.53 µg·h/mL in series [1] (100 mg, single dose 100 mg); 3.4 µg·h/mL in series [1] (200 mg, single dose 200 mg). Moreover, the exposure AUC(0-t) was 0.78 µg·h/mL in series [1] (50 mg, single dose 50 mg); 1.5 µg·h/mL in series [1] (100 mg, single dose 100 mg); 3.28 µg·h/mL in [1] (200 mg, single dose 200 mg). The exposure (AUC) in [1] (50 mg, single dose 50 mg) came out at 0.77 µg·h/mL; in series [1] (100 mg, single dose 100 mg), 1.45 µg·h/mL; in series [1] (200 mg, single dose 200 mg), 3.12 µg·h/mL. In addition, the Tmax in series [1] (50 mg, single dose 50 mg) was 1.5 h; in series [1] (100 mg, single dose 100 mg), 4.5 h; in series [1] (200 mg, single dose 200 mg) it was 4.5 h; in series [3] (median (range)), 4.48 (range 1–6) h. The Vd/F in series [1] (setting [9]) worked out at 806 L; in [1] (50 mg, single dose 50 mg) it was 479 L; in series [1] (setting [10]) it was 896 L; in series [1] (100 mg, single dose 100 mg) it was 1010 L; in series [1] (setting [11]) it was 894 L; in series [1] (200 mg, single dose 200 mg) it was 1070 L. In addition, the half-life was 5 h in series [1] (50 mg, t½, single dose 50 mg); 8 h in series [1] (50 mg, t½,ss, multiple doses 50 mg once daily); 9.6 h in series [1] (100 mg, t½, single dose 100 mg); 7.4 h in series [1] (100 mg, t½,ss, multiple doses 100 mg once daily); 12.3 h in [1] (200 mg, t½, single dose 200 mg); 10.2 h in [1] (200 mg, t½,ss, multiple doses 200 mg once daily). Further, the k el in series [1] (setting [9]) is 3.56e-05 s⁻¹; in series [1] (50 mg, single dose 50 mg), 5e-05 s⁻¹; in [1] (setting [10]) it was 4.03e-05 s⁻¹; in series [1] (100 mg, single dose 100 mg), 3.61e-05 s⁻¹; in series [1] (setting [11]) it was 2.69e-05 s⁻¹; in [1] (200 mg, single dose 200 mg), 2.78e-05 s⁻¹. The Cmax in series [1] (50 mg) was 0.151 µg/mL; in series [1] (100 mg) it was 0.239 µg/mL; in series [1] (200 mg), 0.474 µg/mL; in series [3] (mean (SD)), 218.8 (101.8) ng/mL. For the same molecule, the “%AUC_ex,ss” value in [1] (setting [12]) is recorded as 4.48 (4.09) %; in [1] (setting [13]), 2.33 (3.04) %; in [1] (setting [14]) it was 3.17 (3.44) %. Further, the CLss/F in series [1] (setting [12]) is 76.0 (23.3) L/h; in series [1] (setting [13]) it was 76.4 (22.3) L/h; in series [1] (setting [14]), 64.6 (16.7) L/h. The “Cmin,ss” value was 3.2 (1.6) ng/mL in [1] (setting [12]), 5.6 (2.9) ng/mL in [1] (setting [13]) and 18.3 (16.8) ng/mL in series [1] (setting [14]). For the same molecule, the “Accumulation ratio (Rac)” value in series [1] (multiple doses, range over the 50-, 100-, 200-mg groups) is 0.85 to 1.3 and 0.85–1.3. For the same molecule, the “Steady state reached after” value in series [1] (once-daily dosing, 50-200 mg) is given as “four”. Besides, the “%AUC_ex” value in series [1] (single dose 50 mg) was 1.5 (0.9) %; in [1] (single dose 100 mg), 2.3 (1.4) %; in series [1] (single dose 200 mg), 3.2 (3.2) %. Besides, the CL/F is reported as 66.6 (16.5) L/h in series [1] (single dose 50 mg), 72.9 (26.2) L/h in series [1] (single dose 100 mg) and 63.3 (17.0) L/h in series [1] (single dose 200 mg). Moreover, the IC50 in [2] is 0.0041 to 0.0204 µM; in the series on DPP‐9, above 0.05 µM; in series [5], above 0.05 µM; with DPP‐4, 0.015 µM; in the series on DPP‐2, above 0.05 µM; in the series on DPP‐8 it was above 0.05 µM. The t½ in series [3] (mean (SD)) is listed as 8.2 (8.6) h. Further, the Tolerability entry in the series “Safety assessment” (50-200 mg once daily, eight doses) is “well tolerated”. Also, the Cardiovascular adverse events entry in “Safety assessment” (all 30 patients) is on record as “no cardiovascular adverse events were observed”. For the same molecule, the “Severe TEAEs, serious TEAEs, TEAEs leading to treatment interruption or discontinuation” value in “Safety assessment” (all 30 patients) is on record as “No severe TEAEs, serious TEAEs, or TEAEs leading to treatment interruption or discontinuation occurred”. In addition, the “TEAE white blood cell count increase, n [%]” value in the series “Safety assessment” (all 30 patients) is 1 [3.3%]. Also, in the series “Safety assessment” (all 30 patients, 50-200 mg), the “Patients with treatment-emergent adverse events (TEAEs)” value was 20%. Moreover, the Glucose tolerability result with diet-induced obese mice is “improved glucose tolerability”. Further, the EC50 at DPP-4 [4] (EC50 (Emax model), after a single administration, DPP-4 inhibition versus plasma concentration) was 0.323 µM. Besides, the “Emax,DPP-4 (Emax model)” value on DPP-4 [4] (after multiple doses, DPP-4 inhibition versus plasma concentration) was 106.19%. In addition, the Emax is 120% on DPP-4 [4] (read-out: Emax,DPP-4 (Emax model), after a single administration, DPP-4 inhibition versus plasma concentration) and 106% on DPP-4 [4] (read-out: Emax,DPP-4 (Emax model), after multiple doses, DPP-4 inhibition versus plasma concentration). On DPP-4 [4] (setting [15]), the “Correlation between DPP-4 inhibition and DBPR108 exposure” value is on record as “linear correlation was observed”. The “maximum inhibitory efficacy of DPP-4” value at DPP-4 [6] (setting [16]) is recorded as 62.1 to 89.4%. At DPP-4 [6] (setting [16]), the “time to Emax,DPP-4” value was in the range of 3 to 4 h. Besides, the entries for the “median time to Emax of DPP-4” value on DPP-4 [6] (single dose 50 mg), at DPP-4 [6] (single dose 100 mg) and at DPP-4 [6] (single dose 200 mg) were 2 h, 4 h and 6 h, respectively. The “Active GLP-1 levels after administration” value in the series with active GLP-1 (after DBPR108 administration, 50-200 mg) is reported as “increased”. Besides, the “Emax,GLP-1 (active GLP-1)” value in the series on active GLP-1 (setting [12]) is reported as 5.7 (2.2) pM; with active GLP-1 (setting [13]), 6.6 (2.3) pM; in the series on active GLP-1 (setting [14]), 5.8 (3.2) pM; in the series with active GLP-1 (single dose 50 mg), 4.5 (1.6) pM; in the series on active GLP-1 (single dose 100 mg), 4.8 (1.4) pM; in the series with active GLP-1 (single dose 200 mg), 5.5 (2.1) pM. In addition, the “median time to Emax,GLP-1” value is 6 to 7 h in the series with active GLP-1 (setting [16]), 8 h in the series with active GLP-1 (single dose 50 mg), 12 h in the series on active GLP-1 (single dose 100 mg) and 12 h in the series on active GLP-1 (single dose 200 mg). Also, in the series with active GLP-1 (setting [15]), the “Correlation between changes in plasma active GLP-1 and DBPR108 exposure” value is listed as “no linear correlation was noted”.
Consider `Cn1c(=O)cc(N2CCC[C@@H](N)C2)n(Cc2ccccc2C#N)c1=O` [alogliptin], for which, in series [7], the Risk of pancreatitis result is “increased risks of pancreatitis were observed”.
On to `CS(=O)(=O)n1cc2c(n1)CN([C@H]1CO[C@H](c3cc(F)ccc3F)[C@@H](N)C1)C2` [omarigliptin], for which, in the series with DPP-4 [8], the “Emax,DPP-4” value is 86.0%.
On to `N[C@@H](CC(=O)N1CCn2c(nnc2C(F)(F)F)C1)Cc1cc(F)c(F)cc1F` [sitagliptin], for which the Risk of pancreatitis entry in series [7] is recorded as “increased risks of pancreatitis were observed”.

The values are drawn from paper PMC12064631 (Clinical Pharmacokinetics, 2025).
